Source: ChEMBL document CHEMBL1128543, “Computer-aided design and synthesis of 5-substituted tryptamines and their pharmacology at the 5-HT1D receptor: discovery of compounds with potential anti-migraine properties” (J Med Chem, 1995)

Key:
[1] = target: Beta-2 adrenergic receptor (Canis lupus familiaris) (UniProt P54833); test: Binding affinity towards Beta adrenergic receptor
[2] = target: Serotonin 3 (5-HT3) receptor (Homo sapiens) (UniProt P46098+A5X5Y0+O95264+Q70Z44+Q8WXA8); test: Binding affinity against 5-hydroxytryptamine 3 receptor […]; format: cell-based; conditions: Oryctolagus cuniculus
[3] = target: T1, Adrenergic receptor alpha-2 (Rattus norvegicus, UniProt P22086+P19328+P22909); test: Binding affinity against Alpha-2 adrenergic receptor in rat cortex using [3H]-idazoxan as radioligand
T1 sequence (P22086 whole entry): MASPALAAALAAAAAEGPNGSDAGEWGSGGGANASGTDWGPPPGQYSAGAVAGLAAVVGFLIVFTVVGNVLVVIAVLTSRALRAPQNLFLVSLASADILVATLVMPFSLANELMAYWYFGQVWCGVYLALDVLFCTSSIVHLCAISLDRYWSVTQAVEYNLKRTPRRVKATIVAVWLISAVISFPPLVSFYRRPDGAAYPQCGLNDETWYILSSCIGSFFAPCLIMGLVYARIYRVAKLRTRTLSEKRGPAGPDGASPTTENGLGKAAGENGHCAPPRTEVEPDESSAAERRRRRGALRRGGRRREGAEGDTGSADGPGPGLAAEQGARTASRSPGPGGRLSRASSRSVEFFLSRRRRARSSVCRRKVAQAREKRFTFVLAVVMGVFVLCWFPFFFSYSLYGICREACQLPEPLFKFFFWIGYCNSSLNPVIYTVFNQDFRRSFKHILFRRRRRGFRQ
T1 sequence (P19328 whole entry): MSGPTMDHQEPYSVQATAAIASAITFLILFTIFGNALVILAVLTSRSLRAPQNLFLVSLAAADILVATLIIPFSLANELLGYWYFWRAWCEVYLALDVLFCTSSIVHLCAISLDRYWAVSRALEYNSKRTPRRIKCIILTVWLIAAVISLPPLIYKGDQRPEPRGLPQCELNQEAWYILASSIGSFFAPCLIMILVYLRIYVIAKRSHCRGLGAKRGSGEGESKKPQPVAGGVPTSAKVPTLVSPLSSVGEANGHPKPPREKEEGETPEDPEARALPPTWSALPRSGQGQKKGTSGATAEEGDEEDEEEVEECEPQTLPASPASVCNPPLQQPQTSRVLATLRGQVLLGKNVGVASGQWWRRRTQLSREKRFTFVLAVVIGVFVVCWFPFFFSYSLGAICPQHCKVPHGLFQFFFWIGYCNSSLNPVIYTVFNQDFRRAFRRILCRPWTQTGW
T1 sequence (P22909 whole entry): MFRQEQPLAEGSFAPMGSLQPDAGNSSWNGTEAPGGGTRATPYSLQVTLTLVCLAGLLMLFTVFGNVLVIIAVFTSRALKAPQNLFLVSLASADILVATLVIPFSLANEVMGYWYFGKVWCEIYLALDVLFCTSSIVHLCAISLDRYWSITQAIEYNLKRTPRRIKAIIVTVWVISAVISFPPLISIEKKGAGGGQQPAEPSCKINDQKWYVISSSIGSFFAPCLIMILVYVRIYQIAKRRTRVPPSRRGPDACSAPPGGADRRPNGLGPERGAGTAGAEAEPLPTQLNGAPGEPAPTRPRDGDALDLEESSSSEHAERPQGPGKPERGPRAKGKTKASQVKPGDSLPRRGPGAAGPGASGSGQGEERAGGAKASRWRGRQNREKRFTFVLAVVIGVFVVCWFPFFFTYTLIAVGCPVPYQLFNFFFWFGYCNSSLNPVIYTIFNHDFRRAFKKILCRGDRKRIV
Summary of the method: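 Competition binding on rat cortex with [³H]idazoxan (7 nM, about K_D) against a wide test range run in duplicate. Incubation was 30 min at 27 °C in 50 mM Tris-HCl, 5 mM CaCl₂, 0.1% ascorbate and 10 mM pargyline. Assays were ended by rapid filtration and read by scintillation. Values are pK_i or pIC₅₀, mean of n ≥ 3.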

[4] = target: T2, 5-hydroxytryptamine receptor 1A (Homo sapiens) (UniProt P08908); test: Binding affinity against 5-hydroxytryptamine 1 receptor using rabbit jugular vein assay in the presence of endothelium; conditions: Oryctolagus cuniculus; target entry is the homologue from another species
T2 sequence (whole entry): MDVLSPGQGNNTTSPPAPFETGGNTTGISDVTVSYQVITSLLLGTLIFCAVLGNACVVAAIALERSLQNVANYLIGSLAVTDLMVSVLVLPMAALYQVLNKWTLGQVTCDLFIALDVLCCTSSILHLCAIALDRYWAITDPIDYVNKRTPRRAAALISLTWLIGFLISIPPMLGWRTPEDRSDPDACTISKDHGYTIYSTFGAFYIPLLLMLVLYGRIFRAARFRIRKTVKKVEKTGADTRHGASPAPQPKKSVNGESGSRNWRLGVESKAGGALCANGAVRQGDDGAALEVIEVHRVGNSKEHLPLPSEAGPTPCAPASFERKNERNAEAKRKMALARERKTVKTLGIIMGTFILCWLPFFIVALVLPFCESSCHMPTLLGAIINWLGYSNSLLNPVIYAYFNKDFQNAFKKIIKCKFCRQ

D(1A) dopamine receptor = D(1A) dopamine receptor (Rattus norvegicus, UniProt P18901); test: Binding affinity against dopamine receptor D1 in rat striatum using [3H]SCH-23390 as radioligand; format: tissue-based
Chain of D(1A) dopamine receptor (P18901 whole entry): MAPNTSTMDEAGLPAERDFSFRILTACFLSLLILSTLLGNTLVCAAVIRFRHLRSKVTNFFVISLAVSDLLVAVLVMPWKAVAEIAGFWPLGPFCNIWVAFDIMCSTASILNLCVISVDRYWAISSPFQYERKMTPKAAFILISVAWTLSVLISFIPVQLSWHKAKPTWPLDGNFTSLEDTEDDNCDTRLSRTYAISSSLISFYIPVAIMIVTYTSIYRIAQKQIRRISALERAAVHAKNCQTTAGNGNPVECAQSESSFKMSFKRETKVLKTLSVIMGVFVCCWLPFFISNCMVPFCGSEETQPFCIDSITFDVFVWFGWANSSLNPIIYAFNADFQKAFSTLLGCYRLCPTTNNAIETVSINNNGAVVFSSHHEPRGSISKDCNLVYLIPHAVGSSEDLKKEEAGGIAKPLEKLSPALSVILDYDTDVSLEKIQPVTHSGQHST
Summary of the method: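 Displacement of [³H]SCH23390 (0.3 nM, about K_D) from rat striatum homogenate, with test compounds run in duplicate over a wide range. Incubation was 30 min at 27 °C in 50 mM Tris-HCl with 5 mM CaCl₂, 0.1% w/v ascorbate and 10 mM pargyline. Assays were filtered and washed with ice-cold buffer, and bound label was counted by scintillation. Results are pK_i or pIC₅₀, n ≥ 3.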

[5] = target: Histamine H1 receptor (Homo sapiens) (UniProt P35367); test: Binding affinity against H1 receptor using rabbit saphenous vein assay.; format: tissue-based; conditions: Oryctolagus cuniculus, target entry is the homologue from another species
Chain of Histamine H1 receptor (Homo sapiens) (P35367 whole entry): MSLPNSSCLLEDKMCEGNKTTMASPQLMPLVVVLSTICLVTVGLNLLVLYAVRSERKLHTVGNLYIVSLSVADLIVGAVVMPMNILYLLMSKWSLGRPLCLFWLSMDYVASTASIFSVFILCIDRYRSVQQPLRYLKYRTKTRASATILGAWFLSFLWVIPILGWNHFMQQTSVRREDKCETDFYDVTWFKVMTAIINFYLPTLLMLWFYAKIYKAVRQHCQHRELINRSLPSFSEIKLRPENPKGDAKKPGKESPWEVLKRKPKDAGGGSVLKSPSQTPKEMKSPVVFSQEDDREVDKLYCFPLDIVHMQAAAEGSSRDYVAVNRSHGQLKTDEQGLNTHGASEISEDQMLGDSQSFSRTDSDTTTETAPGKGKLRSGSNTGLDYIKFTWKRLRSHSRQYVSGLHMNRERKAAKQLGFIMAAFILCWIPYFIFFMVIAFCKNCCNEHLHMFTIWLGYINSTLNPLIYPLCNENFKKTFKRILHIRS

[6] = target: 5-hydroxytryptamine receptor 1D (Homo sapiens) (UniProt P28221); test: The compound was tested for binding affinity against 5-HT1D receptor; conditions: Oryctolagus cuniculus
Chain of 5-hydroxytryptamine receptor 1D (Homo sapiens) (P28221 whole entry): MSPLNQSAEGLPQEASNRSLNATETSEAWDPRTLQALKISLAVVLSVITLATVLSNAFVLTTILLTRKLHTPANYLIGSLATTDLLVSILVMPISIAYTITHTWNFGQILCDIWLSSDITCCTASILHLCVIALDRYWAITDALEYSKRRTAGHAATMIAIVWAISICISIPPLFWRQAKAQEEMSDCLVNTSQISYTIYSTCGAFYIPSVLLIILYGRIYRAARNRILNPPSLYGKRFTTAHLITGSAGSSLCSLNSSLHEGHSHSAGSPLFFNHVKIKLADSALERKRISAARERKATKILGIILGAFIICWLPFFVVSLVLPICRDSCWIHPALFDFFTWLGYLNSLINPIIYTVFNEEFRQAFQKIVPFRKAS
Summary of the method: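 Rabbit saphenous vein rings (male New Zealand White; 4–5 mm) mounted on tungsten wires in Krebs–Henseleit buffer, pH 7.4, 37 °C, gassed with 95% O2/5% CO2, at 2 g passive force. Pretreated for 30 min with pargyline (500 μM) and phenoxybenzamine (0.3 μM), then washed. Cumulative 5-HT curve, then after 60 min a test agonist curve. Potency is p[A50]; α is test maximum/5-HT maximum; n ≥ 3.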

Oryctolagus cuniculus [7] = organism: Oryctolagus cuniculus; test: (§1) Intrinsic activity against 5-hydroxytryptamine 1 receptor using rabbit saphenous vein assay.; format: tissue-based
Summary of the method: (§2)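 Male New Zealand White rabbit saphenous vein rings (4–5 mm) in Krebs–Henseleit at 37 °C, pH 7.4, gassed with 95% O₂:5% CO₂, under 2 g passive force. Tissues got 30 min pargyline (500 μM) and phenoxybenzamine (0.3 μM), then were washed and checked with 1 μM 5-HT. A cumulative 5-HT curve was followed 60 min later by a test agonist curve. Potency is p[A₅₀]; α is test max/5-HT max; n ≥ 3.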

[8] = target: 5-hydroxytryptamine receptor 1D (Homo sapiens) (UniProt P28221); test: as §1; format: tissue-based; conditions: Oryctolagus cuniculus, target entry is the homologue from another species; summary of the method: as §2
Oryctolagus cuniculus [9] = organism: Oryctolagus cuniculus; test: Binding affinity against 5-hydroxytryptamine 1 receptor using rabbit saphenous vein assay.; format: tissue-based; summary of the method: as §2
Oryctolagus cuniculus [10] = organism: Oryctolagus cuniculus; test: Binding affinity against 5-hydroxytryptamine 1D receptor using rabbit saphenous vein assay.; format: tissue-based; summary of the method: as §2

Chain of Beta-2 adrenergic receptor (Canis lupus familiaris) (P54833 whole entry, looked up): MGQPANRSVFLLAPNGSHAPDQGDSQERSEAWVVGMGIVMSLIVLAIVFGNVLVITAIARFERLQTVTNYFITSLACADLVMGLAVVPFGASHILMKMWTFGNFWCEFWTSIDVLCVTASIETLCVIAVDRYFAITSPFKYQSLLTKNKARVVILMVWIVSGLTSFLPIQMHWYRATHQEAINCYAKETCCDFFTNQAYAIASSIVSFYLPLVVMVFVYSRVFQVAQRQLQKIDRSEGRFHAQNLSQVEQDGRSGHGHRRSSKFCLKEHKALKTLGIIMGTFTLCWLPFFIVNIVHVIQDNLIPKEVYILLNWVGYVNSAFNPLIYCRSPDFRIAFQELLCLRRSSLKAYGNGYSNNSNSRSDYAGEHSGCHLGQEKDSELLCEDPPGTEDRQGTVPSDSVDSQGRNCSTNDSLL

SMILES: CN(C)CCc1c[nH]c2ccc(C[C@H]3COC(=O)N3)cc12 [ZOLMITRIPTAN]
- p[A50] [1]: < 4
- p[A50] [2]: < 4.5
- Kd [3]: 7 nM
- p[A50] [4]: 6.45
- Kd (D(1A) dopamine receptor): 0.3 nM
- p[A50] [5]: 5.5
- p[A50] [6]: 6.8
- Intrinsic activity (Oryctolagus cuniculus [7]): 0.77
- p[A50] [8]: 8.7
- p[A50] (Oryctolagus cuniculus [9]): 6.8
- p[A50] (Oryctolagus cuniculus [10]): < 4.5
